Experiments:
MCF7 = test: Antiproliferative activity against human MCF7 cells after 48 hrs by MTT assay; type: functional, cell-based; settings: MCF7, 48 h
How it was run: (§1)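 MCF-10, MCF-7 or MDA-MB-231 cells, 5.0×10^5 cells seeded and grown 24 h, then exposed 48 h at 37°C to serial dilutions from 500 to 3.9 μM (DMSO 0,5%). Read-out by MTT (2.0 mg/mL in PBS), formazan dissolved in DMSO, absorbance at 570 nm. Viability is given as % of untreated cells, with IC50 from curve fitting. Mean of triplicates.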

MDA-MB-231 [1] = test: Antiproliferative activity against human MDA-MB-231 cells after 48 hrs by MTT assay; type: functional, cell-based; settings: MDA-MB-231, 48 h; how it was run: as §1
[2] = Antiproliferative activity against human MCF10 cells after 48 hrs by MTT assay; type: cell-based; how it was run: as §1
[3] = Selectivity index, ratio of CC50 for human MCF10 cells to IC50 for human MCF7 cells; type: toxicity; settings: MCF10 cells versus MCF7 cells, read-out: Ratio CC50/IC50
[4] = Selectivity index, ratio of CC50 for human MCF10 cells to IC50 for human MDA-MB-231 cells; type: toxicity; settings: MCF10 cells versus MDA-MB-231 cells, read-out: Ratio CC50/IC50
Calf thymus DNA = test: Binding affinity to calf thymus DNA at 10^-6 mol/L after 5 mins by UV/Visible spectrophotometric method; type: nucleic-acid assay; settings: Bos taurus
How it was run: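 Calf-thymus DNA dissolved in Tris buffer (5 mM Tris-HCl, 50 mM NaCl, pH 7.4), stirred about 12 h, A260/A280 1.86, quantified at 260 nm (ε 6600 M⁻¹ cm⁻¹). Kb was taken from a Benesi-Hildebrand fit.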

MDA-MB-231 [5] = test: Induction of apoptosis in human MDA-MB-231 cells assessed as early apoptotic cells after 48 hrs by Annexin V/FITC-propidium iodide staining-based flow cytometric analysis (reference value: 9.0%)
MDA-MB-231 [6] = test: Induction of apoptosis in human MDA-MB-231 cells assessed as necrotic cells after 48 hrs by Annexin V/FITC-propidium iodide staining-based flow cytometric analysis (reference value: 7.2%)
MDA-MB-231 [7] = test: Induction of apoptosis in human MDA-MB-231 cells assessed as late apoptotic cells after 48 hrs by Annexin V/FITC-propidium iodide staining-based flow cytometric analysis (reference value: 10.7%)

For OC(CNCc1ccccc1)c1ccc(Br)cc1 (stereo unspecified), the IC50 (MCF7) was 53 µM, the IC50 (MDA-MB-231 [1]) was 73.9 µM and the CC50 at 48 h [2] was 116 µM. It also gave a selectivity ratio [3] of 2.18 and a selectivity ratio [4] of 1.56.

OC(CNCCCCc1ccccc1)c1ccccc1 (stereo unspecified) gave a Kb (Calf thymus DNA) of 1.59 ×10⁵ /M, an IC50 (MCF7) of 37.2 µM and an IC50 (MDA-MB-231 [1]) of 50.8 µM. It also gave a CC50 at 48 h [2] of 107 µM, a selectivity ratio [3] of 2.88 and a selectivity ratio [4] of 2.11.

In the case of OC(CNc1ccccc1)c1ccccc1 (stereo unspecified), the IC50 (MCF7) is reported as 236 µM, the IC50 (MDA-MB-231 [1]) is reported as 237 µM and the CC50 at 48 h [2] is reported as 316 µM. It also gave a selectivity ratio [3] of 1.33 and a selectivity ratio [4] of 1.33.

For OC(CNCc1ccccc1)c1ccccc1 (stereo unspecified), the IC50 (MCF7) was 210 µM, the IC50 (MDA-MB-231 [1]) was 225 µM and the CC50 at 48 h [2] was 202 µM. The selectivity ratio [3] was 0.96 and the selectivity ratio [4] was 0.89.

c1ccc(CCN2CC2c2ccccc2)cc1 (stereo unspecified) showed an IC50 (MCF7) of 170 µM, an IC50 (MDA-MB-231 [1]) of 19 µM and a CC50 at 48 h [2] of 37.6 µM. For the same compound, the selectivity ratio [3] was 0.2 and the selectivity ratio [4] was 1.97.

Work on CCCCNCC(O)c1ccccc1 (stereo unspecified) yielded an IC50 (MCF7) of 280 µM, an IC50 (MDA-MB-231 [1]) of 259 µM and a CC50 at 48 h [2] of 188 µM. The selectivity ratio [3] was 0.67 and the selectivity ratio [4] was 0.72.

OC(CNCCCCc1ccccc1)c1ccc(Br)cc1 (stereo unspecified) showed an IC50 (MCF7) of 14.5 µM, an IC50 (MDA-MB-231 [1]) of 22.7 µM and an Activity (MDA-MB-231 [5]) of 33.6%. It also gave a CC50 at 48 h [2] of 58.5 µM, an Activity (MDA-MB-231 [6]) of 6.7% and a selectivity ratio [3] of 4.04. It also gave a selectivity ratio [4] of 2.57 and an Activity (MDA-MB-231 [7]) of 56.8%.

For c1ccc(CCCCN2CC2c2ccccc2)cc1 (stereo unspecified), the IC50 (MCF7) was 24.7 µM, the IC50 (MDA-MB-231 [1]) was 11.1 µM and the CC50 at 48 h [2] was 43.3 µM. The Activity (MDA-MB-231 [6]) was 3.3%, the selectivity ratio [3] was 1.83 and the selectivity ratio [4] was 4.08. For the same compound, the Activity (MDA-MB-231 [7]) was 40%.

OC(CNCCc1ccccc1)c1ccccc1 (stereo unspecified) gave an IC50 (MCF7) of 318 µM, an IC50 (MDA-MB-231 [1]) of 190 µM and a CC50 at 48 h [2] of 198 µM. It also gave a selectivity ratio [3] of 0.62 and a selectivity ratio [4] of 1.04.

Work on OC(CNCCCc1ccccc1)c1ccccc1 (stereo unspecified) yielded an IC50 (MCF7) of 96.4 µM, an IC50 (MDA-MB-231 [1]) of 102 µM and a CC50 at 48 h [2] of 196 µM. For the same compound, the selectivity ratio [3] was 2.02 and the selectivity ratio [4] was 1.92.

Work on c1ccc(CCCN2CC2c2ccccc2)cc1 (stereo unspecified) yielded an IC50 (MCF7) of 24.5 µM, an IC50 (MDA-MB-231 [1]) of 19.9 µM and a CC50 at 48 h [2] of 35.4 µM. It also gave a selectivity ratio [3] of 1.44 and a selectivity ratio [4] of 1.77.

Work on c1ccc(CN2CC2c2ccccc2)cc1 (stereo unspecified) yielded an IC50 (MCF7) of 27.8 µM, an IC50 (MDA-MB-231 [1]) of 40.4 µM and a CC50 at 48 h [2] of 41 µM. For the same compound, the selectivity ratio [3] was 1.47 and the selectivity ratio [4] was 1.01.

Reference: ChEMBL document CHEMBL4261579, “β-amino alcohols and their respective 2-phenyl-N-alkyl aziridines as potential DNA minor groove binders” (Eur J Med Chem, 2018)
